Laboratory results as given in ChEMBL document CHEMBL1156332, “Polysubstituted pyrazoles, part 6. Synthesis of some 1-(4-chlorophenyl)-4-hydroxy-1H-pyrazol-3-carbonyl derivatives linked to nitrogenous heterocyclic ring systems as potential antitumor agents” (2010).
Calls of active or inactive are those of the source. No cut-off for these calls is given here.

Key:
Type in all cases: functional
UACC-62 = assay: Growth inhibition of human UACC62 cells after 48 hrs by sulforhodamine B assay; conditions: UACC-62, 48 h
Procedure, shortened: (§1)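 Adherent lines plated and held 24 h at 37 °C, 5% CO2, 100% humidity; time-zero plates TCA-fixed at drug addition. Drugs from DMSO stocks were made into five concentrations by 10-fold or half-log serial dilution and applied for 48 h continuous exposure. Cells were fixed with cold TCA (10% final) for 60 min at 4 °C, then stained with 0.4% SRB in 1% acetic acid for 10 min. Dye was solubilized in 10 mM Tris base and read at 515 nm. GI50 was taken from log concentration–growth curves.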

IGROV-1 = assay: Growth inhibition of human IGROV1 cells after 48 hrs by sulforhodamine B assay; conditions: IGROV-1, 48 h
Procedure, shortened: (§2)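 NCI 60-line panel, five concentrations (0.01–100 µM) from DMSO stock diluted in medium with gentamicin. Cells were plated 24 h before dosing, with time-zero plates fixed at drug addition, then exposed 48 h at 37 °C, 5% CO₂. Adherent cells were fixed with cold TCA (10% final) and suspension cells with 16% TCA. Staining used 0.4% SRB, solubilised in 10 mM Tris and read at 515 nm. GI₅₀ was taken from log concentration–% growth curves.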

MDA-MB-435 = assay: Growth inhibition of human MDA-MB-435 cells after 48 hrs by sulforhodamine B assay; conditions: MDA-MB-435, 48 h; procedure, shortened: as §2
OVCAR-3 = assay: Growth inhibition of human OVCAR-3 cells after 48 hrs by sulforhodamine B assay; conditions: OVCAR-3, 48 h; procedure, shortened: as §2
[1] = Cytotoxicity against human lung cancer cells after 48 hrs by sulforhodamine B assay; conditions: Cancer cell lines
Procedure, shortened: (§3)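 NCI five-dose screen: about 60 human tumour lines grouped into nine subpanels were plated and incubated 24 h before dosing. Compounds went in as DMSO stock and were diluted in medium to five final concentrations (0.01–100 µM). Exposure was 48 h continuous at 37 °C, 5% CO₂, followed by TCA fixation and SRB staining read at 515 nm. Per-line GI₅₀, TGI and LC₅₀ came from log concentration–% growth curves, averaged per subpanel as MG-MID.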

NCI-H460 = assay: Growth inhibition of human NCI-H460 cells after 48 hrs by sulforhodamine B assay; conditions: NCI-H460, 48 h; procedure, shortened: as §2
HOP-62 = assay: Growth inhibition of human HOP62 cells after 48 hrs by sulforhodamine B assay; conditions: HOP-62, 48 h; procedure, shortened: as §2
[2] = Cytotoxicity against human renal cancer cells after 48 hrs by sulforhodamine B assay; conditions: Cancer cell lines; procedure, shortened: as §3
OVCAR-4 = assay: Growth inhibition of human OVCAR4 cells after 48 hrs by sulforhodamine B assay; conditions: OVCAR-4, 48 h; procedure, shortened: as §2
[3] = Cytotoxicity against human leukemia cells after 48 hrs by sulforhodamine B assay; conditions: Leukemia cell; procedure, shortened: as §3
MCF7 = assay: Growth inhibition of human MCF7 cells after 48 hrs by sulforhodamine B assay; conditions: MCF7, 48 h; procedure, shortened: as §2
M14 = assay: Growth inhibition of human M14 cells after 48 hrs by sulforhodamine B assay; conditions: M14, 48 h; procedure, shortened: as §2
SF-539 = assay: Growth inhibition of human SF539 cells after 48 hrs by sulforhodamine B assay; conditions: SF-539, 48 h; procedure, shortened: as §1
SF-268 = assay: Growth inhibition of human SF268 cells after 48 hrs by sulforhodamine B assay; conditions: SF-268, 48 h; procedure, shortened: as §2
KM12 = assay: Growth inhibition of human KM12 cells after 48 hrs by sulforhodamine B assay; conditions: KM12, 48 h; procedure, shortened: as §2
HCT-15 = assay: Growth inhibition of human HCT15 cells after 48 hrs by sulforhodamine B assay; conditions: HCT-15, 48 h; procedure, shortened: as §2
[4] = Cytotoxicity against human breast cancer cells after 48 hrs by sulforhodamine B assay; conditions: Cancer cell lines; procedure, shortened: as §3
MDA-MB-468 = assay: Growth inhibition of human MDA-MB-468 cells after 48 hrs by sulforhodamine B assay; conditions: MDA-MB-468, 48 h; procedure, shortened: as §2
SNB-19 = assay: Growth inhibition of human SNB19 cells after 48 hrs by sulforhodamine B assay; conditions: SNB-19, 48 h; procedure, shortened: as §1
OVCAR-5 = assay: Growth inhibition of human OVCAR5 cells after 48 hrs by sulforhodamine B assay; conditions: OVCAR-5, 48 h; procedure, shortened: as §2
ACHN = assay: Growth inhibition of human ACHN cells after 48 hrs by sulforhodamine B assay; procedure, shortened: as §2
[5] = Growth inhibition of human Hs 578T cells after 48 hrs by sulforhodamine B assay; procedure, shortened: as §2
SNB-75 = assay: Growth inhibition of human SNB75 cells after 48 hrs by sulforhodamine B assay; conditions: SNB-75, 48 h; procedure, shortened: as §1
OVCAR-8 = assay: Growth inhibition of human OVCAR8 cells after 48 hrs by sulforhodamine B assay; conditions: OVCAR-8, 48 h; procedure, shortened: as §2
786-0 = assay: Growth inhibition of human 786-0 cells after 48 hrs by sulforhodamine B assay; conditions: 786-0, 48 h; procedure, shortened: as §2
SK-OV-3 = assay: Growth inhibition of human SKOV3 cells after 48 hrs by sulforhodamine B assay; conditions: SK-OV-3, 48 h; procedure, shortened: as §1
SW-620 = assay: Growth inhibition of human SW620 cells after 48 hrs by sulforhodamine B assay; conditions: SW-620, 48 h; procedure, shortened: as §1
HOP-92 = assay: Growth inhibition of human HOP92 cells after 48 hrs by sulforhodamine B assay; conditions: HOP-92, 48 h; procedure, shortened: as §2
K562 = assay: Growth inhibition of human K562 cells after 48 hrs by sulforhodamine B assay; procedure, shortened: as §2
DU-145 = assay: Growth inhibition of human DU145 cells after 48 hrs by sulforhodamine B assay; conditions: DU-145, 48 h; procedure, shortened: as §2
SN12C = assay: Growth inhibition of human SN12C cells after 48 hrs by sulforhodamine B assay; procedure, shortened: as §1
NCI-H226 = assay: Growth inhibition of human NCI-H226 cells after 48 hrs by sulforhodamine B assay; conditions: NCI-H226, 48 h; procedure, shortened: as §2
NCI/ADR-RES = assay: Growth inhibition of human NCI/ADR-RES cells after 48 hrs by sulforhodamine B assay; procedure, shortened: as §2
HT-29 = assay: Growth inhibition of human HT-29 cells after 48 hrs by sulforhodamine B assay; conditions: HT-29, 48 h; procedure, shortened: as §2
U-251 = assay: Growth inhibition of human U251 cells after 48 hrs by sulforhodamine B assay; conditions: U-251, 48 h; procedure, shortened: as §1
[6] = Cytotoxicity against human prostate cancer cells after 48 hrs by sulforhodamine B assay; conditions: Cancer cell lines; procedure, shortened: as §3
TK-10 = assay: Growth inhibition of human TK10 cells after 48 hrs by sulforhodamine B assay; conditions: TK-10, 48 h; procedure, shortened: as §1
UACC-257 = assay: Growth inhibition of human UACC257 cells after 48 hrs by sulforhodamine B assay; conditions: UACC-257, 48 h; procedure, shortened: as §1
[7] = Cytotoxicity against human colon cancer cells after 48 hrs by sulforhodamine B assay; conditions: Cancer cell lines; procedure, shortened: as §3
RPMI-8226 = assay: Growth inhibition of human RPMI8226 cells after 48 hrs by sulforhodamine B assay; conditions: RPMI-8226, 48 h; procedure, shortened: as §2
HCT-116 = assay: Growth inhibition of human HCT116 cells after 48 hrs by sulforhodamine B assay; conditions: HCT-116, 48 h; procedure, shortened: as §2

## Cc1cc(C)n(C(=O)c2nn(-c3ccc(Cl)cc3)cc2O)n1
UACC-62
  GI50: 3.46 µM
IGROV-1
  GI50: 3.16 µM
MDA-MB-435
  GI50: 3.94 µM
OVCAR-3
  GI50: 1.27 µM
[1]
  GI50: 4.69 µM
  TGI: 81.7 µM
NCI-H460
  GI50: 2.38 µM
HOP-62
  GI50: 5.21 µM
[2]
  GI50: 4.52 µM
  TGI: 71.3 µM
OVCAR-4
  GI50: 9.19 µM
[3]
  GI50: 3.65 µM
  TGI: 74.3 µM
MCF7
  GI50: 4.52 µM
M14
  GI50: 4.69 µM
SF-539
  GI50: 3.05 µM
SF-268
  GI50: 4.13 µM
KM12
  GI50: 5.07 µM
HCT-15
  GI50: 3.53 µM
[4]
  GI50: 4.96 µM
MDA-MB-468
  GI50: 8.9 µM
SNB-19
  GI50: 3.6 µM
OVCAR-5
  GI50: 4.98 µM
ACHN
  GI50: 3.77 µM
[5]
  GI50: 3.21 µM
SNB-75
  GI50: 3.52 µM
OVCAR-8
  GI50: 5.96 µM
786-0
  GI50: 9.64 µM
SK-OV-3
  GI50: 7.04 µM
SW-620
  GI50: 8.02 µM
HOP-92
  GI50: 4.52 µM
K562
  GI50: inactive
DU-145
  GI50: 6.23 µM
SN12C
  GI50: 3.37 µM
NCI-H226
  GI50: 4.66 µM
NCI/ADR-RES
  GI50: 4.42 µM
HT-29
  GI50: 3.29 µM
U-251
  GI50: 2.68 µM
[6]
  GI50: 6.64 µM
TK-10
  GI50: 4.71 µM
UACC-257
  GI50: 16.6 µM
[7]
  GI50: 8.13 µM
  TGI: 85.1 µM
RPMI-8226
  GI50: 3.34 µM
HCT-116
  GI50: 3.42 µM
